Converted amounts (≈) assume the structure as drawn.
Tests used:
Format in all cases: functional
Staphylococcus aureus [1] = test: Minimum inhibitory concentration was evaluated in vitro against Staphylococcus aureus UC 76
Method in brief: (§1)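 Standard microtitration broth assay against a panel of 10 Gram-positive and Gram-negative organisms. MIC read in µg/mL and averaged over multiple experiments.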

Klebsiella pneumoniae = test: Minimum inhibitory concentration was evaluated in vitro against Klebsiella pneumoniae MGH2; method in brief: as §1
Escherichia coli = test: Antibacterial activity in vitro against Escherichia coli Vogel; method in brief: as §1
Enterococcus faecalis = test: Minimum inhibitory concentration was evaluated in vitro against Enterococcus faecalis MGH-2; method in brief: as §1
Staphylococcus aureus [2] = test: Minimum inhibitory concentration was evaluated in vitro against Staphylococcus aureus H 228; method in brief: as §1
Pseudomonas aeruginosa = test: Minimum inhibitory concentration was evaluated in vitro against Pseudomonas aeruginosa UI-18; method in brief: as §1
Enterobacter cloacae = test: Minimum inhibitory concentration in vitro against Enterobacter cloacae MA 2646
Streptococcus pyogenes [3] = test: Compounds were evaluated in vivo for antibacterial activity for mouse protection against Streptococcus pyogenes C 203 after oral administration; settings: for ED50: Streptococcus pyogenes, C 203, po, read-out: PD50
Streptococcus pyogenes [4] = test: Antibacterial activity measured as mouse protection against Streptococcus pyogenes C 203 after subcutaneous administration; settings: for ED50: Streptococcus pyogenes, C 203, sc, read-out: PD50
Streptococcus pneumoniae = test: Minimum inhibitory concentration was evaluated in vitro against Streptococcus pneumoniae SV-1; method in brief: as §1
Streptococcus pyogenes [5] = test: Minimum inhibitory concentration was evaluated in vitro against Streptococcus pyogenes C 203; method in brief: as §1
Providencia rettgeri = test: Minimum inhibitory concentration was evaluated in vitro against Providencia rettgeri M1771; method in brief: as §1
[6] = Staphylococcus aureus, read-out: MIC
[7] = Klebsiella pneumoniae, read-out: MIC
[8] = Escherichia coli, read-out: MIC
[9] = Enterococcus faecalis, read-out: MIC
[10] = Pseudomonas aeruginosa, read-out: MIC
[11] = Enterobacter cloacae, read-out: MIC
[12] = Streptococcus pneumoniae, read-out: MIC
[13] = Streptococcus pyogenes, read-out: MIC
[14] = Providencia rettgeri, read-out: MIC

Structure (SMILES) | MIC (Staphylococcus aureus [1]) | MIC (Klebsiella pneumoniae) | MIC (Escherichia coli) | MIC (Enterococcus faecalis) | MIC (Staphylococcus aureus [2]) | MIC (Pseudomonas aeruginosa) | PD50 (Streptococcus pyogenes [3]) | MIC (Streptococcus pyogenes [5]) | MIC (Staphylococcus aureus [1]; [6]) | MIC (Klebsiella pneumoniae; [7]) | MIC (Escherichia coli; [8]) | MIC (Enterococcus faecalis; [9]) | MIC (Staphylococcus aureus [2]; [6]) | MIC (Pseudomonas aeruginosa; [10]) | MIC (Enterobacter cloacae; [11]) | ED50 (Streptococcus pyogenes [3]) | ED50 (Streptococcus pyogenes [4]) | MIC (Streptococcus pneumoniae; [12]) | MIC (Streptococcus pyogenes [5]; [13]) | MIC (Providencia rettgeri; [14]) | other results
CN[C@@H](C)[C@@H]1CCN(c2nc3c(cc2F)c(=O)c(C(=O)O)cn3C2CC2)C1 | 0.05 mg/L (≈ 0.134 µM) | 0.2 mg/L (≈ 0.534 µM) | 0.1 mg/L (≈ 0.267 µM) | 0.2 mg/L (≈ 0.534 µM) | 0.2 mg/L (≈ 0.534 µM) | 1.6 mg/L (≈ 4.27 µM) | 11 mg/kg | 0.1 mg/L (≈ 0.267 µM) |  |  |  |  |  |  |  |  |  |  |  |  | MIC (Enterobacter cloacae): 0.1 mg/L (≈ 0.267 µM); PD50 (Streptococcus pyogenes [4]): 5 mg/kg; MIC (Streptococcus pneumoniae): 0.1 mg/L (≈ 0.267 µM); MIC (Providencia rettgeri): 0.8 mg/L (≈ 2.14 µM)
CCN[C@H](C)[C@@H]1CCN(c2c(F)cc3c(=O)c(C(=O)O)cn(C4CC4)c3c2C(F)(F)F)C1 |  |  |  |  |  |  |  |  | 0.05 mg/L (≈ 0.11 µM) | 1.6 mg/L (≈ 3.51 µM) | 0.8 mg/L (≈ 1.76 µM) | 0.1 mg/L (≈ 0.22 µM) | 0.05 mg/L (≈ 0.11 µM) | 6.3 mg/L (≈ 13.8 µM) | 1.6 mg/L (≈ 3.51 µM) | 2 mg/kg | 0.8 mg/kg | 0.05 mg/L (≈ 0.11 µM) | 0.1 mg/L (≈ 0.22 µM) | 3.1 mg/L (≈ 6.81 µM) | 
CC(N)C1CCN(c2c(F)cc3c(=O)c(C(=O)O)cn(C4CC4)c3c2C(F)(F)F)C1 (stereo in doubt; 36F-R,R) | 0.025 mg/L (≈ 0.0585 µM) | 0.8 mg/L (≈ 1.87 µM) | 0.8 mg/L (≈ 1.87 µM) | 0.2 mg/L (≈ 0.468 µM) | 0.1 mg/L (≈ 0.234 µM) | 6.3 mg/L (≈ 14.7 µM) | 3 mg/kg | 0.1 mg/L (≈ 0.234 µM) |  |  |  |  |  |  | 0.4 mg/L (≈ 0.936 µM) |  |  |  |  | 0.8 mg/L (≈ 1.87 µM) | PD50 (Streptococcus pyogenes [4]): 2 mg/kg; MIC (Streptococcus pneumoniae): 0.1 mg/L (≈ 0.234 µM)
CN[C@H](C)[C@@H]1CCN(c2cc3c(cc2F)c(=O)c(C(=O)O)cn3C2CC2)C1 |  |  |  |  |  |  |  |  | 0.05 mg/L (≈ 0.134 µM) | 0.4 mg/L (≈ 1.07 µM) | 0.1 mg/L (≈ 0.268 µM) | 0.2 mg/L (≈ 0.536 µM) | 0.2 mg/L (≈ 0.536 µM) | 1.6 mg/L (≈ 4.28 µM) | 0.2 mg/L (≈ 0.536 µM) | 36 mg/kg | 3 mg/kg | 0.05 mg/L (≈ 0.134 µM) | 0.05 mg/L (≈ 0.134 µM) | 0.8 mg/L (≈ 2.14 µM) | 
CCNCC1CCN(c2c(F)cc3c(=O)c(C(=O)O)cn(C4CC4)c3c2OC)C1 (centres undefined) |  |  |  |  |  |  |  |  | 0.006 mg/L (≈ 0.0149 µM) | 0.2 mg/L (≈ 0.496 µM) | 0.1 mg/L (≈ 0.248 µM) | 0.05 mg/L (≈ 0.124 µM) | 0.025 mg/L (≈ 0.062 µM) | 1.6 mg/L (≈ 3.97 µM) | 0.1 mg/L (≈ 0.248 µM) | 4 mg/kg | 0.4 mg/kg | 0.013 mg/L (≈ 0.0322 µM) | 0.013 mg/L (≈ 0.0322 µM) | 0.4 mg/L (≈ 0.991 µM) | 
CCN[C@@H](C)[C@@H]1CCN(c2c(F)c(N)c3c(=O)c(C(=O)O)cn(C4CC4)c3c2F)C1 (stereo in doubt; 32H-S,R) | 0.003 mg/L (≈ 0.00714 µM) | 0.1 mg/L (≈ 0.238 µM) | 0.1 mg/L (≈ 0.238 µM) | 0.025 mg/L (≈ 0.0595 µM) | 0.013 mg/L (≈ 0.0309 µM) | 0.8 mg/L (≈ 1.9 µM) | 6 mg/kg | 0.013 mg/L (≈ 0.0309 µM) |  |  |  |  |  |  |  |  |  |  |  |  | MIC (Enterobacter cloacae): 0.1 mg/L (≈ 0.238 µM); PD50 (Streptococcus pyogenes [4]): 3 mg/kg; MIC (Streptococcus pneumoniae): 0.013 mg/L (≈ 0.0309 µM); MIC (Providencia rettgeri): 0.4 mg/L (≈ 0.951 µM)
C[C@H](N)[C@H]1CCN(c2c(F)c(N)c3c(=O)c(C(=O)O)cn(C4CC4)c3c2F)C1 (stereo in doubt; 32F-S,S) | 0.013 mg/L (≈ 0.0331 µM) |  |  |  |  |  |  | 0.05 mg/L (≈ 0.127 µM) |  | 0.1 mg/L (≈ 0.255 µM) | 0.05 mg/L (≈ 0.127 µM) | 0.05 mg/L (≈ 0.127 µM) | 0.025 mg/L (≈ 0.0637 µM) | 0.4 mg/L (≈ 1.02 µM) | 0.05 mg/L (≈ 0.127 µM) | > 25 mg/kg | 7 mg/kg | 0.025 mg/L (≈ 0.0637 µM) |  | 0.4 mg/L (≈ 1.02 µM) | 
CN[C@@H](C)[C@H]1CCN(c2nc3c(cc2F)c(=O)c(C(=O)O)cn3C2CC2)C1 |  |  |  |  |  |  |  |  | 0.2 mg/L (≈ 0.534 µM) | 0.4 mg/L (≈ 1.07 µM) | 0.2 mg/L (≈ 0.534 µM) | 0.8 mg/L (≈ 2.14 µM) | 0.8 mg/L (≈ 2.14 µM) | 3.1 mg/L (≈ 8.28 µM) | 0.4 mg/L (≈ 1.07 µM) | 23 mg/kg | 15 mg/kg | 0.4 mg/L (≈ 1.07 µM) | 0.4 mg/L (≈ 1.07 µM) | 0.8 mg/L (≈ 2.14 µM) | 
C[C@@H](N)[C@@H]1CCN(c2nc3c(cc2F)c(=O)c(C(=O)O)cn3-c2ccc(F)cc2F)C1 |  |  |  |  |  |  |  |  | 0.025 mg/L (≈ 0.0578 µM) | 0.2 mg/L (≈ 0.463 µM) | 0.1 mg/L (≈ 0.231 µM) | 0.1 mg/L (≈ 0.231 µM) | 0.1 mg/L (≈ 0.231 µM) | 1.6 mg/L (≈ 3.7 µM) | 0.1 mg/L (≈ 0.231 µM) |  |  | 0.1 mg/L (≈ 0.231 µM) | 0.05 mg/L (≈ 0.116 µM) | 0.4 mg/L (≈ 0.925 µM) | 
CN[C@H](C)[C@H]1CCN(c2c(F)c(N)c3c(=O)c(C(=O)O)cn(C4CC4)c3c2F)C1 | 0.05 mg/L (≈ 0.123 µM) | 0.8 mg/L (≈ 1.97 µM) | 0.2 mg/L (≈ 0.492 µM) | 0.2 mg/L (≈ 0.492 µM) | 0.1 mg/L (≈ 0.246 µM) | 3.1 mg/L (≈ 7.63 µM) | 13 mg/kg | 0.2 mg/L (≈ 0.492 µM) |  |  |  |  |  |  |  |  |  |  |  |  | MIC (Enterobacter cloacae): 0.2 mg/L (≈ 0.492 µM); PD50 (Streptococcus pyogenes [4]): 13 mg/kg; MIC (Streptococcus pneumoniae): 0.2 mg/L (≈ 0.492 µM); MIC (Providencia rettgeri): 0.8 mg/L (≈ 1.97 µM)
CCN[C@H](C)[C@@H]1CCN(c2c(F)cc3c(=O)c(C(=O)O)cn(C4CC4)c3c2OC)C1 |  |  |  |  |  |  |  |  | 0.003 mg/L (≈ 0.00719 µM) | 0.4 mg/L (≈ 0.958 µM) | 0.2 mg/L (≈ 0.479 µM) | 0.013 mg/L (≈ 0.0311 µM) | 0.013 mg/L (≈ 0.0311 µM) | 3.1 mg/L (≈ 7.43 µM) | 0.2 mg/L (≈ 0.479 µM) | 3 mg/kg |  | 0.003 mg/L (≈ 0.00719 µM) | 0.003 mg/L (≈ 0.00719 µM) | 0.8 mg/L (≈ 1.92 µM) | 

From ChEMBL document CHEMBL1126988, “Quinolone antibacterials containing the new 7-[3-(1-aminoethyl)-1- pyrrolidinyl] side chain: the effects of the 1-aminoethyl moiety and its stereochemical configurations on potency and in vivo efficacy” (J Med Chem, 1993)
